From ChEMBL document CHEMBL1131215, “Anhydrolide macrolides. 1. Synthesis and antibacterial activity of 2,3-anhydro-6-O-methyl 11,12-carbamate erythromycin A analogues” (1998)
Values after ≈ are worked out from the molar mass of the structure shown.

How the values were obtained:
Type in all cases: functional
Staphylococcus aureus [1] = test: In vitro antibacterial activity against 6538P strain of Staphylococcus aureus
In short: (§1)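 MIC determined by standard agar dilution; values in μg/mL.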

Streptococcus pneumoniae [2] = test: In vitro antibacterial activity against ATCC 6303 strain of Streptococcus pneumoniae; in short: as §1
Streptococcus pyogenes [3] = test: In vitro antibacterial activity against PIU 2548 strain of Streptococcus pyogenes; in short: as §1
Streptococcus pneumoniae [4] = test: In vitro antibacterial activity against 5649 strain of Streptococcus pneumoniae; in short: as §1
Staphylococcus aureus [5] = test: In vitro antibacterial activity against A5177 strain of Staphylococcus aureus; in short: as §1
Haemophilus influenzae = test: In vitro antibacterial activity against DILL strain of Haemophilus influenzae.; in short: as §1
Streptococcus pyogenes [6] = test: In vitro antibacterial activity against 930 strain of Streptococcus pyogenes; in short: as §1
[7] = In vitro antibacterial activity against A-5278 strain of Staphylococcus aureus; in short: as §1
Streptococcus pneumoniae [8] = test: In vitro antibacterial activity against 5979 strain of Streptococcus pneumoniae; in short: as §1
[9] = Streptococcus pneumoniae, ATCC 6303

| Compound | MIC (Staphylococcus aureus [1]; Staphylococcus aureus) | MIC (Streptococcus pneumoniae [2]; [9]) | MIC (Streptococcus pyogenes [3]; Streptococcus pyogenes) | MIC (Streptococcus pneumoniae [4]; Streptococcus pneumoniae) | MIC (Staphylococcus aureus [5]; Staphylococcus aureus) | MIC (Haemophilus influenzae) | MIC (Streptococcus pyogenes [6]; Streptococcus pyogenes) | MIC ([7]; Staphylococcus aureus) | MIC (Staphylococcus aureus [1]) | MIC (Streptococcus pyogenes [3]) | MIC (Streptococcus pneumoniae [8]) | MIC (Streptococcus pyogenes [6]) | MIC (Staphylococcus aureus [5]) | MIC (Streptococcus pneumoniae [2]) | MIC (Streptococcus pneumoniae [4]) | MIC [7] |
| --- | --- | --- | --- | --- | --- | --- | --- | --- | --- | --- | --- | --- | --- | --- | --- | --- |
| CC[C@H]1OC(=O)/C(C)=C/[C@H](C)[C@@H](O[C@@H]2O[C@H](C)C[C@H](N(C)C)[C@H]2O)[C@@](C)(OC)C[C@@H](C)C(=O)[C@H](C)[C@H]2N(CCCOc3ccncc3)C(=O)O[C@]12C | 0.39 µg/mL (≈ 0.533 µM) | 0.03 µg/mL (≈ 0.041 µM) | 0.2 µg/mL (≈ 0.273 µM) | 1 µg/mL (≈ 1.37 µM) | 0.39 µg/mL (≈ 0.533 µM) | 16 µg/mL (≈ 21.9 µM) |  |  |  |  |  |  |  |  |  |  |
| CC[C@H]1OC(=O)/C(C)=C/[C@H](C)[C@@H](O[C@@H]2O[C@H](C)C[C@H](N(C)C)[C@H]2O)[C@@](C)(OC)C[C@@H](C)C(=O)[C@H](C)[C@H]2N(CCc3ccc(O)cc3)C(=O)O[C@]12C | 0.78 µg/mL (≈ 1.09 µM) | 0.125 µg/mL (≈ 0.174 µM) | 0.39 µg/mL (≈ 0.544 µM) | 0.5 µg/mL (≈ 0.697 µM) | 0.78 µg/mL (≈ 1.09 µM) | 16 µg/mL (≈ 22.3 µM) |  |  |  |  |  |  |  |  |  |  |
| CC[C@H]1OC(=O)/C(C)=C/[C@H](C)[C@@H](O[C@@H]2O[C@H](C)C[C@H](N(C)C)[C@H]2O)[C@@](C)(OC)C[C@@H](C)C(=O)[C@H](C)[C@H]2N(CCCCc3ccccc3)C(=O)O[C@]12C | 0.39 µg/mL (≈ 0.535 µM) |  | 0.39 µg/mL (≈ 0.535 µM) |  | 0.39 µg/mL (≈ 0.535 µM) | 32 µg/mL (≈ 43.9 µM) | 12.5 µg/mL (≈ 17.1 µM) | 50 µg/mL (≈ 68.6 µM) |  |  |  |  |  |  |  |  |
| CC[C@H]1OC(=O)/C(C)=C/[C@H](C)[C@@H](O[C@@H]2O[C@H](C)C[C@H](N(C)C)[C@H]2O)[C@@](C)(OC)C[C@@H](C)C(=O)[C@H](C)[C@H]2N(CCCc3ccccc3)C(=O)O[C@]12C (stereo in doubt; 10) |  | 1 µg/mL (≈ 1.4 µM) |  | 2 µg/mL (≈ 2.8 µM) |  |  |  | 50 µg/mL (≈ 69.9 µM) | 3.1 µg/mL (≈ 4.34 µM) | 0.78 µg/mL (≈ 1.09 µM) | 64 µg/mL (≈ 89.5 µM) | 25 µg/mL (≈ 35 µM) | 3.1 µg/mL (≈ 4.34 µM) |  |  |  |
| CC[C@H]1OC(=O)/C(C)=C/[C@H](C)[C@@H](O[C@@H]2O[C@H](C)C[C@H](N(C)C)[C@H]2O)[C@@](C)(OC)C[C@@H](C)C(=O)[C@H](C)[C@H]2N(CCCc3ccccc3)C(=O)O[C@]12C (stereo in doubt; 11) |  |  |  |  |  |  | 25 µg/mL (≈ 35 µM) |  | 25 µg/mL (≈ 35 µM) | 6.2 µg/mL (≈ 8.67 µM) |  |  | 25 µg/mL (≈ 35 µM) |  |  |  |
| CC[C@H]1OC(=O)/C(C)=C/[C@H](C)[C@@H](O[C@@H]2O[C@H](C)C[C@H](N(C)C)[C@H]2O)[C@@](C)(OC)C[C@@H](C)C(=O)[C@H](C)[C@H]2N(CCc3ccc(Oc4ccccc4)cc3)C(=O)O[C@]12C (stereo in doubt; 14) |  |  | 1.56 µg/mL (≈ 1.97 µM) |  |  |  | 6.2 µg/mL (≈ 7.82 µM) | 25 µg/mL (≈ 31.5 µM) | 3.1 µg/mL (≈ 3.91 µM) |  | 8 µg/mL (≈ 10.1 µM) |  | 3.1 µg/mL (≈ 3.91 µM) | 1 µg/mL (≈ 1.26 µM) | 2 µg/mL (≈ 2.52 µM) |  |
| CC[C@H]1OC(=O)/C(C)=C/[C@H](C)[C@@H](O[C@@H]2O[C@H](C)C[C@H](N(C)C)[C@H]2O)[C@@](C)(OC)C[C@@H](C)C(=O)[C@H](C)[C@H]2N(CCc3ccc(Oc4ccccc4)cc3)C(=O)O[C@]12C (stereo in doubt; 15) |  |  |  |  |  |  |  |  | 25 µg/mL (≈ 31.5 µM) | 3.1 µg/mL (≈ 3.91 µM) |  | 6.2 µg/mL (≈ 7.82 µM) | 25 µg/mL (≈ 31.5 µM) | 4 µg/mL (≈ 5.04 µM) | 8 µg/mL (≈ 10.1 µM) | 12.5 µg/mL (≈ 15.8 µM) |
| CC[C@H]1OC(=O)[C@H](C)[C@@H](O[C@H]2C[C@@](C)(OC)[C@@H](O)[C@H](C)O2)[C@H](C)[C@@H](O[C@@H]2O[C@H](C)C[C@H](N(C)C)[C@H]2O)[C@](C)(O)C[C@@H](C)C(=O)[C@H](C)[C@@H](O)[C@]1(C)O [ERYTHROMYCIN] | 0.2 µg/mL (≈ 0.273 µM) |  | 3.1 µg/mL (≈ 4.22 µM) | 8 µg/mL (≈ 10.9 µM) | 3.1 µg/mL (≈ 4.22 µM) | 4 µg/mL (≈ 5.45 µM) |  |  |  |  |  |  |  | 0.06 µg/mL (≈ 0.0818 µM) |  |  |

Next, values leading:

| MIC (Staphylococcus aureus [1]; Staphylococcus aureus) | MIC (Streptococcus pneumoniae [2]; [9]) | MIC (Streptococcus pyogenes [3]; Streptococcus pyogenes) | MIC (Streptococcus pneumoniae [4]; Streptococcus pneumoniae) | MIC (Staphylococcus aureus [5]; Staphylococcus aureus) | MIC (Haemophilus influenzae) | MIC (Streptococcus pyogenes [6]; Streptococcus pyogenes) | MIC ([7]; Staphylococcus aureus) | MIC (Staphylococcus aureus [1]) | MIC (Streptococcus pyogenes [3]) | MIC (Streptococcus pneumoniae [8]) | MIC (Streptococcus pyogenes [6]) | MIC (Staphylococcus aureus [5]) | MIC (Streptococcus pneumoniae [2]) | MIC (Streptococcus pneumoniae [4]) | MIC [7] | Compound |
| --- | --- | --- | --- | --- | --- | --- | --- | --- | --- | --- | --- | --- | --- | --- | --- | --- |
| 12.5 µg/mL (≈ 19.6 µM) | 2 µg/mL (≈ 3.13 µM) | 1.56 µg/mL (≈ 2.44 µM) | 2 µg/mL (≈ 3.13 µM) | 12.5 µg/mL (≈ 19.6 µM) |  |  |  |  |  |  |  |  |  |  |  | CC[C@H]1OC(=O)/C(C)=C/[C@H](C)[C@@H](O[C@@H]2O[C@H](C)C[C@H](N(C)C)[C@H]2O)[C@@](C)(OC)C[C@@H](C)C(=O)[C@H](C)[C@H]2N(C(C)C)C(=O)O[C@]12C |
| 25 µg/mL (≈ 40.9 µM) |  | 25 µg/mL (≈ 40.9 µM) |  | 25 µg/mL (≈ 40.9 µM) |  | 50 µg/mL (≈ 81.7 µM) |  |  |  |  |  |  |  |  |  | CC[C@H]1OC(=O)/C(C)=C/[C@H](C)[C@@H](O[C@@H]2O[C@H](C)C[C@H](N(C)C)[C@H]2O)[C@@](C)(OC)C[C@@H](C)C(=O)/C(C)=C/[C@]1(C)OC(=O)OC |
| 6.2 µg/mL (≈ 7.94 µM) |  | 6.2 µg/mL (≈ 7.94 µM) |  | 3.1 µg/mL (≈ 3.97 µM) |  | 25 µg/mL (≈ 32 µM) | 50 µg/mL (≈ 64 µM) |  |  |  |  |  |  |  |  | CC[C@H]1OC(=O)/C(C)=C/[C@H](C)[C@@H](O[C@@H]2O[C@H](C)C[C@H](N(C)C)[C@H]2O)[C@@](C)(OC)C[C@@H](C)C(=O)/C(C)=C/[C@]1(C)OC(=O)NCCCOc1ccc2ccccc2c1 |
| 3.1 µg/mL (≈ 4.55 µM) | 0.5 µg/mL (≈ 0.734 µM) | 0.39 µg/mL (≈ 0.573 µM) | 2 µg/mL (≈ 2.94 µM) | 3.1 µg/mL (≈ 4.55 µM) | 64 µg/mL (≈ 94 µM) |  |  |  |  |  |  |  |  |  |  | C=COCCCN1C(=O)O[C@]2(C)[C@@H](CC)OC(=O)/C(C)=C/[C@H](C)[C@@H](O[C@@H]3O[C@H](C)C[C@H](N(C)C)[C@H]3O)[C@@](C)(OC)C[C@@H](C)C(=O)[C@H](C)[C@@H]12 |
|  |  |  |  |  |  |  |  | 25 µg/mL (≈ 41.9 µM) | 6.2 µg/mL (≈ 10.4 µM) |  |  |  |  |  |  | CC[C@H]1OC(=O)/C(C)=C/[C@H](C)[C@@H](O[C@@H]2O[C@H](C)C[C@H](N(C)C)[C@H]2O)[C@@](C)(OC)C[C@@H](C)C(=O)[C@H](C)[C@H]2NC(=O)O[C@@]21C (stereo in doubt; 7) |
